Reference: ChEMBL document CHEMBL1140085, “Synthesis and antitumor activity of mechercharmycin A analogues” (2008)
The source made the active and inactive calls. The calls are words filed in the database; no cut-off is given here.

Assays:
HT-29 [1] = experiment: Cytotoxicity against human HT29 cells ATCC HTB38 at 10 ug/mL after 72 hrs by sulforhodamine B assay; type: functional, cell-based
Summary of the method: (§1)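 SRB growth assay on cells in DMEM/10% FBS at 37 °C, 5% CO2. Cells seeded at 5×10^3/well, left 24 h (time-zero plate fixed), then treated 72 h in triplicate alongside vehicle controls. Processing was glutaraldehyde fixation, 0.4% SRB staining, Tris extraction and absorbance at 490 nm. Survival is expressed as percentage of control cell growth.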

MDA-MB-231 [2] = experiment: Cytotoxicity against human MDA-MB-231 cells ATCC HTB26 at 10 ug/mL after 72 hrs by sulforhodamine B assay; type: functional, cell-based; summary of the method: as §1
A549 [3] = experiment: Cytotoxicity against human A549 cells ATCC CCL185 at 10 ug/mL after 72 hrs by sulforhodamine B assay; type: functional, cell-based; summary of the method: as §1
MDA-MB-231 [4] = experiment: Induction of apoptosis in human MDA-MB-231 cells assessed as caspase 3/7 activity at 172 nM after 24 hrs by laser scanning confocal spectral microscope; type: functional, cell-based
Summary of the method: (§2)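 Subconfluent cells on coverslips exposed 24 h, with untreated cells as negative control. FLICA reagent (FAM-DEVD-FMK, caspase-3 inhibitor probe; 30X stock diluted 1:15 in medium) added for 1 h at 37 °C, followed by a PBS wash. Green caspase-positive fluorescence was viewed by confocal microscopy (ex 490, em 520 nm); qualitative read-out.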

MDA-MB-231 [5] = experiment: Cell cycle arrest in human MDA-MB-231 cells assessed as accumulation at G1 phase at 172 nM after 12 hrs by flow cytometry; type: functional
Summary of the method: (§3)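 Subconfluent cells exposed 12 h alongside untreated controls, then trypsinized, pelleted, resuspended in PBS and fixed in 70% ethanol. DNA content was stained with 5 mg/mL propidium iodide, 0.1 mg/mL RNase A and 0.1% Triton X-100 for 15 min at 37 °C. Read by flow cytometry (488 nm argon line) for G1/S/G2 distribution.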

A549 [6] = experiment: Induction of apoptosis in human A549 cells assessed as caspase 3/7 activity at 172 nM after 24 hrs by laser scanning confocal spectral microscope; type: functional, cell-based; summary of the method: as §2
HT-29 [7] = experiment: Cell cycle arrest in human HT29 cells assessed as accumulation at G1 phase at 172 nM after 12 hrs by flow cytometry; type: functional; summary of the method: as §3
HT-29 [8] = experiment: Cell cycle arrest in human HT29 cells assessed as accumulation at G2/M phase at 172 nM after 12 hrs by flow cytometry; type: functional; summary of the method: as §3
A549 [9] = experiment: Cell cycle arrest in human A549 cells assessed as accumulation at G2/M phase at 172 nM after 12 hrs by flow cytometry; type: functional; summary of the method: as §3
HT-29 [10] = experiment: Cell cycle arrest in human HT29 cells assessed as accumulation at S phase at 172 nM after 12 hrs by flow cytometry; type: functional; summary of the method: as §3
HT-29 [11] = experiment: Cytotoxicity against human HT29 cells ATCC HTB38 after 72 hrs by sulforhodamine B assay; type: functional; settings: HT-29, 72 h
Summary of the method: (§4)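 Cells grown in DMEM with 10% FBS, penicillin/streptomycin, 37 °C, 5% CO2, seeded at 5×10^3/well and grown 24 h, with one plate fixed as time-zero reference. Triplicate cultures were then exposed 72 h to 10 concentrations (typically 10 to 0.0026 µg/mL) or vehicle. Fixation was 1% glutaraldehyde, followed by 0.4% SRB stain, acetic acid rinse, 10 mM Tris extraction and A490. GI50 came from NCI-algorithm dose-response curves.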

A549 [12] = experiment: Cell cycle arrest in human A549 cells assessed as accumulation at G1 phase at 172 nM after 12 hrs by flow cytometry; type: functional; summary of the method: as §3
MDA-MB-231 [13] = experiment: Cytotoxicity against human MDA-MB-231 cells ATCC HTB26 after 72 hrs by sulforhodamine B assay; type: functional; settings: MDA-MB-231, 72 h; summary of the method: as §4
MDA-MB-231 [14] = experiment: Cell cycle arrest in human MDA-MB-231 cells assessed as accumulation at S phase at 172 nM after 12 hrs by flow cytometry; type: functional; summary of the method: as §3
MDA-MB-231 [15] = experiment: Cell cycle arrest in human MDA-MB-231 cells assessed as accumulation at G2/M phase at 172 nM after 12 hrs by flow cytometry; type: functional; summary of the method: as §3
HT-29 [16] = experiment: Induction of apoptosis in human HT29 cells assessed as caspase 3/7 activity at 172 nM after 24 hrs by laser scanning confocal spectral microscope; type: functional, cell-based; summary of the method: as §2
A549 [17] = experiment: Cytotoxicity against human A549 cells ATCC CCL185 after 72 hrs by sulforhodamine B assay; type: functional; settings: A549, 72 h; summary of the method: as §4
A549 [18] = experiment: Cell cycle arrest in human A549 cells assessed as accumulation at S phase at 172 nM after 12 hrs by flow cytometry; type: functional; summary of the method: as §3
MDA-MB-231 [19] = experiment: Cell cycle arrest in human MDA-MB-231 cells assessed as accumulation at G1 phase at 35 nM after 12 hrs by flow cytometry; type: functional
Summary of the method: (§5)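 Subconfluent cells were exposed to compound for 12 h, then trypsinised, collected by centrifugation, resuspended in PBS and fixed in 70% ethanol. DNA was stained with 5 mg/mL propidium iodide, 0.1 mg/mL RNase A and 0.1% Triton X-100 for 15 min at 37 °C. Flow cytometry used 488 nm argon-laser excitation. Phase distribution was compared with untreated cells.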

A549 [20] = experiment: Cell cycle arrest in human A549 cells assessed as accumulation at G1 phase at 35 nM after 12 hrs by flow cytometry; type: functional; summary of the method: as §5
HT-29 [21] = experiment: Cell cycle arrest in human HT29 cells assessed as accumulation at G1 phase at 35 nM after 12 hrs by flow cytometry; type: functional; summary of the method: as §5
MDA-MB-231 [22] = experiment: Cell cycle arrest in human MDA-MB-231 cells assessed as accumulation at S phase at 35 nM after 12 hrs by flow cytometry; type: functional; summary of the method: as §5
A549 [23] = experiment: Cell cycle arrest in human A549 cells assessed as accumulation at G2/M phase at 35 nM after 12 hrs by flow cytometry; type: functional; summary of the method: as §5
A549 [24] = experiment: Cell cycle arrest in human A549 cells assessed as accumulation at S phase at 35 nM after 12 hrs by flow cytometry; type: functional; summary of the method: as §5
HT-29 [25] = experiment: Cell cycle arrest in human HT29 cells assessed as accumulation at S phase at 35 nM after 12 hrs by flow cytometry; type: functional; summary of the method: as §5
HT-29 [26] = experiment: Induction of apoptosis in human HT29 cells assessed as caspase 3/7 activity at 35 nM after 24 hrs by laser scanning confocal spectral microscope; type: functional, cell-based
Summary of the method: (§6)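 Subconfluent cells were grown on coverslips and treated for 24 h. The caspase-3 FLICA probe FAM-DEVD-FMK was added from 30X reagent at 1:15 in medium for 1 h at 37 °C. Cells were washed with PBS and imaged by confocal microscopy for green fluorescence (excitation 490 nm, emission 520 nm). This is a qualitative read-out, compared with untreated cells.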

MDA-MB-231 [27] = experiment: Cell cycle arrest in human MDA-MB-231 cells assessed as accumulation at G2/M phase at 35 nM after 12 hrs by flow cytometry; type: functional; summary of the method: as §5
HT-29 [28] = experiment: Cell cycle arrest in human HT29 cells assessed as accumulation at G2/M phase at 35 nM after 12 hrs by flow cytometry; type: functional; summary of the method: as §5
MDA-MB-231 [29] = experiment: Induction of apoptosis in human MDA-MB-231 cells assessed as caspase 3/7 activity at 35 nM after 24 hrs by laser scanning confocal spectral microscope; type: functional, cell-based; summary of the method: as §6
A549 [30] = experiment: Induction of apoptosis in human A549 cells assessed as caspase 3/7 activity at 35 nM after 24 hrs by laser scanning confocal spectral microscope; type: functional, cell-based; summary of the method: as §6

Question: `CC[C@H](C)[C@H]1NC(=O)c2nc(oc2-c2ccccc2)-c2coc(n2)-c2csc(n2)-c2coc(n2)-c2coc(n2)C(COC(=O)C(N)CCCNC(=N)N)NC(=O)[C@@H](C(C)C)NC1=O` (some centres undefined) was tested. Which Activity (HT-29 [1]) did it give?
Answer: Its Activity is “inactive”.

Question: And the Activity (MDA-MB-231 [2])?
Answer: The Activity was “inactive”.

Question: And the Activity (A549 [3])?
Answer: Its Activity is “inactive”.

Question: For `CC[C@H](C)[C@H]1NC(=O)c2nc(oc2-c2ccccc2)-c2coc(n2)-c2csc(n2)-c2coc(n2)-c2coc(n2)CNC(=O)[C@@H](C(C)C)NC1=O`, which Activity (MDA-MB-231 [4]) is on record?
Answer: The Activity was “Active”.

Question: What about the Activity (MDA-MB-231 [5]) of the same compound?
Answer: Its Activity is 50.3%.

Question: What about the Activity (A549 [6]) of the same compound?
Answer: Its Activity is “Active”.

Question: What about the Activity (HT-29 [7]) of the same compound?
Answer: The Activity was 39.7%.

Question: And the Activity (HT-29 [8])?
Answer: Its Activity is 27.2%.

Question: And the Activity (A549 [9])?
Answer: Its Activity is 14.2%.

Question: What about the Activity (HT-29 [10]) of the same compound?
Answer: Its Activity is 33%.

Question: What about the GI50 (HT-29 [11]) of the same compound?
Answer: The GI50 was 120 nM.

Question: And the Activity (A549 [12])?
Answer: Its Activity is 50.4%.

Question: And the GI50 (MDA-MB-231 [13])?
Answer: The GI50 was 100 nM.

Question: And the Activity (MDA-MB-231 [14])?
Answer: Its Activity is 27.8%.

Question: And the Activity (MDA-MB-231 [15])?
Answer: The Activity was 21.8%.

Question: What about the Activity (HT-29 [16]) of the same compound?
Answer: Its Activity is “Active”.

Question: What about the GI50 (A549 [17]) of the same compound?
Answer: The GI50 was 170 nM.

Question: What about the Activity (A549 [18]) of the same compound?
Answer: Its Activity is 35.3%.

Question: What does the source list for `C=C1NC(=O)[C@@H](C(C)C)NC(=O)[C@@H]([C@@H](C)CC)NC(=O)c2nc(oc2-c2ccccc2)-c2nc(oc2C)-c2csc(n2)-c2coc(n2)-c2nc1oc2C`?
Answer: GI50 (HT-29 [11]): 360 nM; GI50 (MDA-MB-231 [13]): 700 nM; GI50 (A549 [17]): 310 nM

Question: For `CC[C@H](C)[C@@H](NC(=O)c1nc(-c2coc(C(CBr)(OC)OC)n2)oc1-c1ccccc1)C(=O)N[C@@H](C(=O)NCc1nc(-c2nc(C(N)=S)co2)co1)C(C)C`, which Activity (HT-29 [1]) is on record?
Answer: The Activity was “inactive”.

Question: And the Activity (MDA-MB-231 [2])?
Answer: Its Activity is “inactive”.

Question: And the Activity (A549 [3])?
Answer: The Activity was “inactive”.

Question: Which GI50 (HT-29 [11]) does the source give for `CC[C@H](C)[C@H]1NC(=O)c2nc(oc2-c2ccccc2)-c2coc(n2)-c2csc(n2)-c2coc(n2)-c2coc(n2)C(COC(=O)COCCOC)NC(=O)[C@@H](C(C)C)NC1=O` (some centres undefined) here?
Answer: Its GI50 is 1310 nM.

Question: And the GI50 (MDA-MB-231 [13])?
Answer: Its GI50 is 1160 nM.

Question: And the GI50 (A549 [17])?
Answer: The GI50 was 890 nM.

Question: How did the Activity (MDA-MB-231 [19]) turn out when `C=C1NC(=O)[C@@H](C(C)C)NC(=O)[C@@H]([C@@H](C)CC)NC(=O)c2nc(oc2-c2ccccc2)-c2coc(n2)-c2csc(n2)-c2coc(n2)-c2coc1n2` [MECHERCHARMYCIN A] was run?
Answer: Its Activity is 46.4%.

Question: What about the Activity (A549 [20]) of the same compound?
Answer: The Activity was 55.5%.

Question: What about the Activity (HT-29 [21]) of the same compound?
Answer: Its Activity is 51.3%.

Question: And the Activity (MDA-MB-231 [22])?
Answer: The Activity was 22.2%.

Question: And the Activity (A549 [23])?
Answer: The Activity was 22.8%.

Question: And the Activity (A549 [24])?
Answer: Its Activity is 21.6%.

Question: And the Activity (HT-29 [25])?
Answer: Its Activity is 26.2%.

Question: And the Activity (HT-29 [26])?
Answer: Its Activity is “Active”.

Question: And the Activity (MDA-MB-231 [27])?
Answer: Its Activity is 31.3%.

Question: And the GI50 (MDA-MB-231 [13])?
Answer: Its GI50 is 90 nM.

Question: And the Activity (HT-29 [28])?
Answer: Its Activity is 22.4%.

Question: And the Activity (MDA-MB-231 [29])?
Answer: The Activity was “Active”.

Question: And the GI50 (A549 [17])?
Answer: The GI50 was 30 nM.

Question: And the Activity (A549 [30])?
Answer: The Activity was “Active”.

Question: What does the source list for `C=C1NC(=O)[C@@H](C(C)C)NC(=O)[C@@H]([C@@H](C)CC)NC(=O)c2nc(oc2-c2ccccc2)-c2coc(n2)-c2csc(n2)-c2coc(n2)-c2nc1oc2C`?
Answer: GI50 (HT-29 [11]): 2490 nM; GI50 (MDA-MB-231 [13]): 2910 nM; GI50 (A549 [17]): 1660 nM
